Experimental data taken from ChEMBL document CHEMBL4422632, “Design of Novel Inhibitors of Human Thymidine Phosphorylase: Synthesis, Enzyme Inhibition, in Vitro Toxicity, and Impact on Human Glioblastoma Cancer” (J Med Chem, 2019).
The source made the active and inactive calls. No cut-off for these calls is given here.

What was measured:
Thymidine phosphorylase = molecular target: T1, Thymidine phosphorylase (Homo sapiens, UniProt P19971); assay: Inhibition of recombinant human thymidine phosphorylase expressed in Escherichia coli Rosetta (DE3) cells using thymidine as substrate after 1 min by UV/visible spectrophotometry
T1 sequence (P19971 whole entry): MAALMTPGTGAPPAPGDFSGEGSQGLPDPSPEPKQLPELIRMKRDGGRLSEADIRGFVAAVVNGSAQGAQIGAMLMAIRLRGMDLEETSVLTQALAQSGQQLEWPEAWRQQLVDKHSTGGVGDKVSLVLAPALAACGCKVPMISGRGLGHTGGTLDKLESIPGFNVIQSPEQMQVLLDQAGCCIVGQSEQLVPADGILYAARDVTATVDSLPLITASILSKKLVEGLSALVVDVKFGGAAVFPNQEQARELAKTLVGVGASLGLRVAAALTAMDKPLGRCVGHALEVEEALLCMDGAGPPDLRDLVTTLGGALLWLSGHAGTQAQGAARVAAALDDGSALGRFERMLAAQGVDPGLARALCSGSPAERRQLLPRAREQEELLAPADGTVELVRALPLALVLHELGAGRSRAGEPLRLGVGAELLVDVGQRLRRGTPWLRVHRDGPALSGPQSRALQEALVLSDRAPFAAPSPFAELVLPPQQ

U-87 MG [1] = assay: Anti-angiogenic activity in tumor of human U87MG cells xenografted in nude BALB/c mouse assessed as reduction in VEGF staining at 50 mg/kg, ip administered for 14 days by immunohistochemistry; type: functional, organism-based; details: U-87MG ATCC
Summary of the method: (§1)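 Male nude mice bearing subcutaneous right-flank xenografts of 5 x 10⁵ U-87 MG cells; dosing began at about 50 mm³ tumors, ip daily for 14 days. Tumors formalin-fixed, paraffin sections 3 µm; citrate pH 6 antigen retrieval at 95-98 °C; primary antibody overnight at 4 °C, HRP secondary, DAB. Positive area quantified by optical density at x200, 4 images per tumor; mean ± SEM, one-way ANOVA with Dunnett.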

U-87 MG [2] = assay: Induction of apoptosis in human U87MG cells xenografted in BALB/c nude mouse assessed as caspase-3 levels at 50 mg/kg, ip after 14 days by immunohistochemistry; type: functional, organism-based; details: U-87MG ATCC
Summary of the method: (§2)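 Male BALB/c nude mice implanted subcutaneously with 5 x 10⁵ U-87 MG cells in the right flank. Treated IP at 50 mg/kg/day for 14 days, with saline controls, starting once tumors reached about 50 mm³. Tumors fixed in formaldehyde and cut at 3 µm. Citrate pH 6 antigen retrieval.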

U-87 MG [3] = assay: Anti-angiogenic activity in tumor of human U87MG cells xenografted in nude BALB/c mouse assessed as reduction in number of blood vessels at 50 mg/kg, ip administered for 14 days by hematoxylin and eosin-staining based light microscopy; type: functional, organism-based; details: U-87MG ATCC
Summary of the method: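 U-87 MG flank xenografts (5 x 10⁵ cells) in male nude mice; ip treatment daily from about 50 mm³ for 14 days, with temozolomide at 50 mg/kg/day in the co-treatment arm. Vessel density counted on HE-stained 3 µm sections by hot-spot method, mean of four fields per tumor at x200, avoiding gross haemorrhage. One-way ANOVA/Dunnett.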

[4] = Toxicity in nude BALB/c mouse xenografted with human U87MG cells assessed as reduction in body weight at 50 mg/kg, […]; type: organism-based; design: scale not given: the % may be the effect or the level left; details: in vivo, ip, 120 h
U-87 MG [5] = assay: In-vivo inhibition of cell proliferation in human U87MG cells xenografted in BALB/c nude mouse at 50 mg/kg, ip after 14 days by Ki-67b-staining based assay; type: functional, organism-based; details: U-87MG ATCC; summary of the method: as §2
U-87 MG [6] = assay: Anti-angiogenic activity in tumor of human U87MG cells xenografted in nude BALB/c mouse assessed as reduction in CD31 staining at 50 mg/kg, ip administered for 14 days by immunohistochemistry; type: functional, organism-based; details: U-87MG ATCC; summary of the method: as §1
U-87 MG [7] = assay: Antitumor activity against human U87MG cells xenografted in BALB/c nude mouse assessed as tumor growth inhibition 50 mg/kg/day, ip administered for 14 days; type: functional, organism-based; details: U-87MG ATCC
Summary of the method: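 5 x 10⁵ U-87 MG cells implanted subcutaneously in right flank of male BALB/c nude mice; at about 50 mm³, randomized to saline or ip 50 mg/kg/day, with temozolomide 50 mg/kg/day in the combination arm, for 14 days. Relative tumor volume = volume on day / day 0; TGI on day 14 = [1 − RTV treated/RTV control] x 100. Two-way ANOVA with Bonferroni.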

Row | IC50 (Thymidine phosphorylase) [µM] | Compound | Activity (U-87 MG [1]) | Activity (U-87 MG [2]) | Activity (U-87 MG [3]) | Activity [4] [%] | inhibition (U-87 MG [5]) | Activity (U-87 MG [6]) | TGI (U-87 MG [7])
1 | > 100 | O=c1[nH]c(CNCC(O)CO)c(Br)c(=O)[nH]1 (centres undefined) |  |  |  |  |  |  | 
2 |  | Cn1nnc2c(C(N)=O)ncn2c1=O [TEMOZOLOMIDE] | inactive | inactive | inactive | < 20 | inactive | inactive | Active
3 | > 100 | CCCN(CCC)Cc1[nH]c(=O)[nH]c(=O)c1I |  |  |  |  |  |  | 
